Laboratory results published in the EternaBench riboswitch data.

System: MS2 coat protein
Experiment: apparent Kd, MS2 coat protein; higher = weaker binding; RNA-MaP array; FMN 200 µM where present
Procedure, shortened: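 The titrant was SNAP-549-labelled MS2 coat protein, run from 0.7 or 1.5 nM in doubling steps to 3 µM. It was applied to designs transcribed by stalled E. coli RNA polymerase on Illumina sequencing-chip clusters, without ligand first and then with constant ligand, in 100 mM Tris-HCl pH 7.5, 80 mM KCl, 4 mM MgCl2, BSA, DTT, yeast tRNA and Tween-20. The apparent Kd is the median of filtered per-cluster binding-curve fits, with green signal normalised to red-channel RNA signal and control-cluster median Fmax.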

[1] = designed as: OFF switch for flavin mononucleotide, no ligand
[2] = ligand present: flavin mononucleotide, designed as: OFF switch for flavin mononucleotide
[3] = designed as: ON switch for flavin mononucleotide, no ligand
[4] = ligand present: flavin mononucleotide, designed as: ON switch for flavin mononucleotide

Row | Sequence | apparent Kd [1] | apparent Kd [2] | apparent Kd [3] | apparent Kd [4]
1 | CAGAAGUCAGGAUAUCCAUGGCGGCACUUGCGUGGUGGCGUGGAGAAGGGACAUGAGGAUCACCCAUGUAAAGG | 171 nM | 237 nM | – | –
2 | AAAAAGCGAGGAUAUACAUGAGGAUCACCCAUGUCAAAAAAAUAGAAAAAAAUAAAAAGUAGAAGGCGCAAAAA | 58.8 nM | 58.4 nM | – | –
3 | GAGGCCCAGGAAGGUAGAAUGAGCAGAAGGCAACGAAGCGUGAUCGACAUGAGGAUCACCCAUGUUGAGGAUAUGCGCCUCCAC | 63.1 nM | 178 nM | – | –
4 | AAUAACAGAGGAUAUACUAUUUUAUGUAUUUAUUAUUUUAAACAUGAGGAUCACCCAUGUAGAAGGCUGAGUAA | 23.8 nM | 21.3 nM | – | –
5 | AAAUAACAUGUAGGAUAUGCAGCAUUAACCAUCGCAGAAGGACAUGAGGAUCACCCAUGUGGCGAUACAAUGCAAUAAGGGAAU | 16.2 nM | 40.7 nM | – | –
6 | AUGCUUCACACAGGAUAUUACAACAUGAGGAUCACCCAUGUACAUGACAUGACGAUCACGCAUGUUAAGAAGGGUGUGAAGCAU | 587 nM | 449 nM | – | –
7 | GGAUAGAUGAAGGGCGAACGCGCACAUGAGGAUCACCCAUGUAGAAGGCGGUCCGCAACGCGGAUCGAGGAUAUAUAGUAUACG | 18.4 nM | 16.8 nM | – | –
8 | GUAGCUACUAUUAUACAUGAGGAUCACCCAUGUUACAUGGGUAAGGAUAUUGAAGUUAUUAUUAUCAAGAAGGUACUAUGCUAC | – | – | 570 nM | 102 nM
9 | GACAUUGACAAGAAGGCAAACAUGAGGAUCACCCAUGUUCUGCAUGUAUAUUGAGGAUAUUGCCAAUGCAUGUGGAUCACCCAA | 6.63 nM | 10.8 nM | – | –
10 | CUAAGUGCCGGAGGAUAUACAUGAGGAUCACCCAUGUCAGUCUGUUUACAUGUAGAAGGCCGGCGAACAAAGAACUUGCCACGA | 43.8 nM | 242 nM | – | –
11 | AGCAGAACGUCAGGAUAUGUGGGUACUUUAGUCACAUGAGGAUCACCCAUGUAGGACUGCGAUCAACAGAAGGGACAAUUAGCA | – | – | 279 nM | 16.2 nM
12 | UUGUGCUUAGAGAAGGUUCAAACUACAUAUUGCGCACAUGAGGAUCACCCAUGUUGGUGAAUAAGAAAGGAUAUUUGACUGUAU | 131 nM | 98 nM | – | –
13 | ACGGUGGUCACAGGAUAUCCGGCCCGCGUGCCUGGAGAAGGGUGACUCAGAACCACAUGAGGAUCACCCAUGUGCCUUGCCGUA | – | – | 92.1 nM | 31.9 nM
14 | AAACCGUGUGGAGGAUAUGCAGUUGAGGUGAGGCGGCAGCUCUAUACGACAGCAGAAGGCCACAUGAGGAUCACCCAUGUAGGU | 107 nM | 326 nM | – | –
15 | AAUAGUGGAGGAUAUACAUGAGGAUCACCCAUGUAGAAAGGAAGUGUAUAUAUGGCGUGUAGAAGGCCAAAUAA | 36.4 nM | 34.1 nM | – | –
16 | AUUGAGCUAGGAUAUACAUGAGGAUCACCCAUGUAGCAAAAUAGCUAUACAUGAUCGGGUAGAAGGAGCGCGAG | 13.6 nM | 20.5 nM | – | –
17 | AUCAGCUUGACAGGAUAUACAUGUCAGCGAAAGCUGACUAUCUUAAUAACAUGAGGAUCACCCAUGUAGAAGGGUCGAGCUGAU | 16.9 nM | 26.4 nM | – | –
18 | UUUCCACAUGAGGAUCACCCAUGUCAGGAUAUUAGAUCUAUUUAUACAUAUAAUUAUUUAAGAAGGGACACUAA | 18.1 nM | 16.9 nM | – | –
19 | GCGCGCGCAGGAUAUACAAUGCGCGCGCGAAAGUGUGUGUUACAUGAGGAUCACCCAUGUAGAAGGGUGUGUGU | 539 nM | 492 nM | – | –
20 | GGUGGUGUCCGAGGAUAUCGUUAGGCGUUGUUGCGAGAAGGCGGACAUGAGGAUCACCCAUGUUUGAUAAAAGAGGAGGUUGUG | 86.1 nM | 130 nM | – | –
21 | AAAACGUGAGGAUAUCCAAUAUAUGACAUGAGGAUCACCCAUGUUUCCACUCGUACCUCCGGAGAAGGCACAAUUU | 51.2 nM | 41.7 nM | – | –

Row | Sequence | apparent Kd [1] | apparent Kd [2] | apparent Kd [3] | apparent Kd [4]
22 | GCUGGGUCAGGAUAUACAGGGUCGAAAGAUCUGUGAUACCUACAUGAGGAUCACCCAUGUAGAAGGGACUGGGC | 15.7 nM | 38.1 nM | – | –
23 | UAGGGCUUGGGCAGAAGGGUUACAUGAGGAUCACCCAUGUACAGAAGGAGAGCCUUGGGAAAGCUCUAGGAUAUGUCUAUGGGU | 9.93 nM | 6.66 nM | – | –
24 | CCGCUGUUAGGAUAUCUGAAGCUUCAAUGGAAGUCUUCAUUGGAGAAGGGACAUGAGGAUCACCCAUGUAGGGA | 192 nM | 253 nM | – | –
25 | AAACAUGUCCGAGGAUAUCUGGAAACAUUUUCAAGAGAAGGCGGACAUGAGGAUCACCCAUGUCUCUCCUCAUCAACUACAAAC | 8.57 nM | 53.2 nM | – | –
26 | CCAUGGCAUGUAGGAUAUGUCUGACAAAGUCAGACAGAAGGACAUGAGGAUCACCCAUGUAAACCGAAAGGAACAUAGCCAUGG | 6.54 nM | 7.3 nM | – | –
27 | GUAUCGUGAGGAUAUCAUGAUUGACUUUUGUUUUGUCAGCGUGAGAAGGCACAUGAGGAUCACCCAUGUGAUUA | 22.3 nM | 52.9 nM | – | –
28 | AAAGUCUAUUGAGGAUAUCGUUAUCAAAGAUAAUGAGAAGGCAAACAAUCAUGAGGACAUGAGGAUCACCCAUGUUGUGACCAU | – | – | 22.3 nM | 13.4 nM
29 | GCACUUGCGUAGAAGGUACUAUAUAAUGCAGUGUAAGGAUAUACAUACAUGAGGAUCACCCAUGUAAAUGGAAUUUGCAAGUGC | – | – | 11.8 nM | 9.15 nM
30 | CGACAGUCAGGAUAUGCAAAAAAAAAAAAAAAAAAAAAAAAGCAGAAGGGACAUGAGGAUCACCCAUGUCGUCG | 59.5 nM | 45.2 nM | – | –
31 | UGAAAUCAUGUAGGAUAUGCAUGGCGAAGCUACGCAGAAGGACAUGAGGAUCACCCAUGUUCUAGCUACCGAGUACGGUGGCAA | 23.1 nM | 121 nM | – | –
32 | AUAUAACAUGAGGAUCACCCAUGUCAACAAAGUCGAGGAUAUGGGCAAAUAAAAUAAGAACCAGAAGGCGAAUAAU | – | – | 291 nM | 51.9 nM
33 | AUCCAGGUAACAUGAGGAUCACCCAUGUUCCUUCGCUCUGGCGAGGAUAUGAAGGGAUUGUCCCAUCAGAAGGCGCAUGGGUGC | – | – | 46.7 nM | 57.5 nM
34 | CCCAUGUUAGGAUAUCGGCUCCGCCGUUCCACAUGGCGCUCCGAGAAGGAACAUGAGGAUCACCCAUGUAAAGA | 39.1 nM | 140 nM | – | –
35 | AAAUAUAAUGAGGAUAUCGUACUGGAUAUAGUGCGAGAAGGCAUUACAUGAGGAUCACCCAUGUUUUGUUGGGA | 30.8 nM | 89.5 nM | – | –
36 | GGAUUACAUGAGGAUCACCCAUGUGAGGAUAUCGAUGUCCUCAAUCAAGUGCGGGACUCGAGAAGGCACUUGGA | 70.3 nM | 30.9 nM | – | –
37 | AAAUUGGUAGAGGAUAUCGGAUAGGAUUUAUUGCGAGAAGGCUGCACAUGAGGAUCACCCAUGUUCUGUUGGGA | 201 nM | 280 nM | – | –
38 | GUAGCUACAUGAGGAUCACCCAUGUAGGAUAUCGCUAUUGUAAUCAUGAAACAUGAUUACAAUAGCGAGAAGGACAUGUGCUAC | 20.9 nM | 25.2 nM | – | –
39 | GCGCCUCAGAACAUGAGGAUCACCCAUGUGCUGCGGGCGCCGUAGGAUAUGAUGGUACGCUACCAUCAGAAGGAUGAUGGUACC | – | – | – | 5.02 nM
40 | UUUAUGUGAGGAUAUAGUACUCCUUCUAUUAUUAUUGAGUACUAGAAGGCACAUGAGGAUCACCCAUGUAGUAC | 30 nM | 48.3 nM | – | –
41 | UUAUUAUGUGUAGGAUAUGCAUAUUAUCAUUAUGCAGAAGGACAUGAGGAUCACCCAUGUAUAUUAUUAUUAUAUAUUAUAUAU | 15.5 nM | 12.6 nM | – | –
42 | CCAUUCAGAGGAUAUGCGCAUAGAUAAGACUUUGUUUCUUAACAUGAGGAUCACCCAUGUAGAAGGCUGUACCC | 24.1 nM | 21 nM | – | –
